Data on twelve compounds can be found in ChEMBL document CHEMBL5543076, “Chromone-based small molecules for multistep shutdown of arachidonate pathway: Simultaneous inhibition of COX-2, 15-LOX and mPGES-1 enzymes” (Eur J Med Chem, 2024).

The source made the active and inactive calls. The calls are words filed in the database; no cut-off is given here.

Data set [1] is described as follows: Inhibition of soybean 15-LOX. Further details: species or system Glycine max. The method, boiled down:
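Soybean 15-LOX activity measured with a lipoxygenase inhibitor screening kit per the manufacturer's instructions; IC50 determined.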

For data set [2], the target named is T1, Prostaglandin G/H synthase 1 (Ovis aries, UniProt P05979).
T1 sequence (P05979 whole entry): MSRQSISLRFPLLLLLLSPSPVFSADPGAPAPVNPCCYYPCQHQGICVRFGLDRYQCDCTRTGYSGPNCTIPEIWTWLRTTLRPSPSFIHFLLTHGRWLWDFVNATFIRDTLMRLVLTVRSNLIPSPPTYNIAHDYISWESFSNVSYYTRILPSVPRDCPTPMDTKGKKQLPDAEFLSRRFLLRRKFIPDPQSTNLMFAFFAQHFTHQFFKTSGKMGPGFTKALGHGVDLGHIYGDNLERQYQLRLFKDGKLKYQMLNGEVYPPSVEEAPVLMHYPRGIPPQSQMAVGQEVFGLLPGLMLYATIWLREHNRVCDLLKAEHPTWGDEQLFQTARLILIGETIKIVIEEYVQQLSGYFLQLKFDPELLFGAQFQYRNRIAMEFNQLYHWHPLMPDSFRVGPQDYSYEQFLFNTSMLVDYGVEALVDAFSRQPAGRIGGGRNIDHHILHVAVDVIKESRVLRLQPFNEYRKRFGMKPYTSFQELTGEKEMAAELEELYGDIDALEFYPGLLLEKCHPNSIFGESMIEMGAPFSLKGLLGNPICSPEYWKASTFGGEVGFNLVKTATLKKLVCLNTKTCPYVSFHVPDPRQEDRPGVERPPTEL
Nature of the data set: Inhibition of ovine COX-1 by colorimetric assay. The method, boiled down:
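Ovine COX-1 enzyme kit, run following the manufacturer's instructions; IC50 reported as mean of three replicates.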

Data set [3] has as its system RAW264.7. The experiment in a line: Cytotoxicity against mouse RAW264.7 cells measured after 72 hrs by MTT assay. Format: functional, cell-based. The method, boiled down:
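RAW264.7 cells were seeded at 4 × 10³ per well with compound (100 to 0.4 μg/ml, in DMSO) for 72 h at 37 °C, 5% CO2. MTT (5 mg/ml solution) was added for 4 h, formazan dissolved in DMSO, and absorbance read at 490 nm.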

Data set [4] can be described thus: Toxicity in Wistar rat assessed as abundant submucosal infiltration measured after 8 days by H and E staining based analysis. The following applies: in vivo, 192 h, time 8 day. An outline of the steps:
(§1)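 Female Wistar rats dosed for eight days; stomachs then removed for gross inspection of ulceration and histology on H&E-stained sections.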

In data set [5] the test system is RAW264.7. The experiment in a line: Antiinflammatory activity against LPS-induced mouse RAW264.7 cells assessed as downregulation of COX-2 level at 50 ug/ml incubated for 24 hrs by RT-PCR analysis relative to control. The following applies: dose 50 µg/ml. Format: functional.
The subject of data set [6] is RAW264.7. The experiment in a line: Antiinflammatory activity against LPS-induced mouse RAW264.7 cells assessed as downregulation of IL-1 beta level at 50 ug/ml incubated for 24 hrs by RT-PCR analysis relative to control. The following applies: dose 50 µg/ml. It counts as functional.
The subject of data set [7] is RAW264.7. The experiment in a line: Antiinflammatory activity against LPS-induced mouse RAW264.7 cells assessed as upregulation of IL-10 level at 50 ug/ml incubated for 24 hrs by RT-PCR analysis relative to control. Format: functional. The conditions noted are these: dose 50 µg/ml.
In the next data set the target is T2, Prostaglandin E synthase (Homo sapiens, UniProt O14684).
T2 sequence (O14684 whole entry): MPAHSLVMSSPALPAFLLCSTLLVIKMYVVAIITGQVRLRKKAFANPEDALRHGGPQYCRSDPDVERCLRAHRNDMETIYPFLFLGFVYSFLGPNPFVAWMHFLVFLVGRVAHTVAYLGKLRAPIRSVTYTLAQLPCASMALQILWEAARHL
The experiment in a line: Inhibition of human mPGE2S1 using PGH2 as substrate measured after 5 mins by ELISA method. An outline of the steps: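 Cell-free assay using microsomes from interleukin-1β-stimulated human A549 lung carcinoma cells as enzyme source. Reaction contained 20 μM PGH2 and 2.5 mM glutathione with serial inhibitor dilutions, 5 min at room temperature. Stopped with SnCl2, which converts leftover PGH2 to PGF2α. PGE2 measured by ELISA; IC50 ± SD from log dose–response curve.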
In general terms: An ELISA detects its analyte on a solid surface through an enzyme-linked reagent.

Another data set concerns Rattus norvegicus. Nature of the data set: Antiinflammatory activity in formalin-induced paw edema in Wistar rat model assessed as reduction in paw edema volume at 5 mg/kg, po administered once daily via gavage by 7 days by vernier caliper method. Format: functional, organism-based. The following applies: time 7.0 day.
In data set [8] the test system is RAW264.7. Nature of the data set: Antiinflammatory activity against LPS-induced mouse RAW264.7 cells assessed as downregulation of iNOS level at 50 ug/ml incubated for 24 hrs by RT-PCR analysis relative to control. Format: functional. The conditions noted are these: dose 50 µg/ml.
A short description of data set [9]: Toxicity in Wistar rat assessed as effect on gastric ulcer measured after 8 days. The following applies: in vivo, 192 h, time 8 day. The method, boiled down: as §1
Data set [10] concerns RAW264.7. The experiment in a line: Antiinflammatory activity against LPS-induced mouse RAW264.7 cells assessed as downregulation of TNF-alpha level at 50 ug/ml incubated for 24 hrs by RT-PCR analysis relative to control. The following applies: dose 50 µg/ml. Format: functional.
A short description of data set [11]: Toxicity in Wistar rat assessed as congested vessels measured after 8 days by H and E staining based analysis. The following applies: in vivo, 192 h, time 8 day. The method, boiled down: as §1
Data set [12] in a line: Toxicity in Wistar rat assessed as effect on epithelium measured after 8 days by H and E staining based analysis. The following applies: in vivo, 192 h, time 8 day. An outline of the steps:
as §1

Data set [13] in a line: Toxicity in Wistar rat assessed as increase in submucosal inflammatory cells measured after 8 days by H and E staining based analysis. The conditions noted are these: 192 h, time 8 day. An outline of the steps:
as §1

The nature of data set [14]: Toxicity in Wistar rat assessed as dilation of submucosal blood vessels measured after 8 days by H and E staining based analysis. The conditions noted are these: 192 h, time 8 day. The method, boiled down:
as §1

Data set [15] is described as follows: Toxicity in Wistar rat assessed as effect on ulceration measured after 8 days by H and E staining based analysis. The following applies: in vivo, 192 h, time 8 day. The method, boiled down: as §1

Regarding `CN/N=C/c1coc2cc(OC)ccc2c1=O`, the IC50 in data set [1] stood at 4.31 µM; in data set [2] it was 3.62 µM.
As for `O=C(N/N=C/c1coc2ccccc2c1=O)OCc1ccccc1`, the outcome in the data set on RAW264.7 [3] was inactive. Further, the Activity entry is given as “Toxic” in data set [4]; 33% with RAW264.7 [5]; 54% in the data set with RAW264.7 [6]; 43% in the data set with RAW264.7 [7]; 32% in the data set on RAW264.7 [8]; “Non-Toxic” in data set [9]. Also, the Activity is given as 32% in the data set with RAW264.7 [10], “Toxic” in data set [11] and “Non-Toxic” in data set [12]. The results for the IC50 (against Prostaglandin E synthase; in data set [1]; in data set [2]) were 4.1 µM, 1.72 µM and 12.2 µM, respectively. The outcome with Rattus norvegicus was Active.
As for `COc1ccc2c(=O)c(/C=N/NC(=O)OCc3ccccc3)coc2c1`, the Activity result in [13] was “Toxic”; in the data set on RAW264.7 [5], 33%; in the data set with RAW264.7 [6], 54%; with RAW264.7 [7] it was 43%; in the data set on RAW264.7 [8], 32%; in data set [9], “Non-Toxic”. The values for the Activity result (in data set [14]; in the data set with RAW264.7 [10]; in data set [12]) were “Toxic”, 32% and “Non-Toxic”, respectively. The result in the data set with RAW264.7 [3] was inactive. Moreover, the figures for the 50% inhibitory concentration (IC50) (on Prostaglandin E synthase; in data set [1]; in data set [2]) were 2.8 µM, 2.39 µM and 11.1 µM, respectively. Besides, in the data set on Rattus norvegicus, the outcome was Active.
Take `COC(=O)N/N=C/c1coc2ccc(OC)cc2c1=O`: the IC50 amounted to 4.08 µM in data set [1] and 6.92 µM in [2].
For `CN/N=C/c1coc2ccccc2c1=O`, the half-maximal inhibitory concentration (IC50) was found to be 4.44 µM in data set [1] and 4.04 µM in [2].
For the compound `Cc1ccc(-c2cc(C(F)(F)F)nn2-c2ccc(S(N)(=O)=O)cc2)cc1` [CELECOXIB], in data set [15], the Activity entry is on record as “Non-Toxic”. Further, the IC50 at Prostaglandin E synthase worked out at 20.1 µM.
As for `COC(=O)N/N=C/c1coc2ccccc2c1=O`, the IC50 came to 3.7 µM at Prostaglandin E synthase, 2.77 µM in data set [1] and 7.43 µM in data set [2].
On to `O=c1c(O)c(-c2ccc(O)c(O)c2)oc2cc(O)cc(O)c12` [QUERCETIN], for which the IC50 in data set [1] was found to be 3.34 µM.
Turning to `COC(=O)N/N=C/c1coc2cc(OC)ccc2c1=O`, the IC50 in data set [1] stood at 4.59 µM; in [2] it was 6.01 µM.
For `COc1ccc2occ(/C=N/NC(=O)OCc3ccccc3)c(=O)c2c1`, the Activity result in data set [13] was “Toxic”; in the data set with RAW264.7 [5], 33%; in the data set with RAW264.7 [6], 54%; with RAW264.7 [7], 43%; in the data set with RAW264.7 [8], 32%; in data set [9], “Non-Toxic”. Besides, the Activity entry in data set [14] was “Toxic”; in the data set with RAW264.7 [10], 32%; in data set [12], “Non-Toxic”. Besides, in the data set on RAW264.7 [3], the outcome was inactive. Besides, the IC50 on Prostaglandin E synthase was determined as 4.9 µM; in [1] it was 3.05 µM; in data set [2] it was 9.82 µM. Also, the result with Rattus norvegicus was Active.
Regarding `O=C([O-])Cc1ccccc1Nc1c(Cl)cccc1Cl.[Na+]` [DICLOFENAC SODIUM], the results for the Activity entry in [4], in [11] and in data set [12] were “Toxic”, “Toxic” and “Non-Toxic”, respectively.
With `CN/N=C/c1coc2ccc(OC)cc2c1=O`, the figures for the IC50 in data set [1] and in data set [2] were 3.25 µM and 8.67 µM, respectively.

Broadly, the IC50 is the concentration that inhibits the measured activity by half.
